For series [1], the target named is C-X-C chemokine receptor type 4 (Homo sapiens, UniProt P61073). As to the kind of experiment: Displacement of [125I]CXCL12 from human CXCR4 expressed in HEK293 cell membranes after 1.5 hrs by Topcount method. (In general: Displacement assays read how much labelled ligand stays bound in the presence of the test substance.)
Series [2] in a line: Acute toxicity in sc dosed C57BL/6 mouse assessed as maximum tolerated dose by measuring mortality. In kind it is organism-based. The following applies: in vivo. The procedure, abridged: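 Male C57BL/6 or ICR mice (n = 3/group) dosed subcutaneously with escalating doses, low to high; MTD taken as highest dose giving zero mortality (0/3).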
A short description of series [3]: Cmax in C57BL/6 mouse at 6 mg/kg, sc measured up to 4 hrs post dose by LC-MS/MS analysis. The following applies: in vivo. It counts as ADME, organism-based. Also on record: dose 6 mg/kg, route subcutaneous. The procedure, abridged: (§1)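 Male C57BL/6 mice (23.4–25.4 g), quarantined one week, non-fasted, n = 3; single SC dose of 6 mg/kg in 100% saline. Blood taken by cardiac puncture at 0, 0.03, 0.08, 0.25, 1, 1.5, 2 and 4 h and stored at -80 °C. Plasma analysed by LC–MS/MS; parameters from non-compartmental analysis; mean ± SD.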

Series [4] in a line: Half life in C57BL/6 mouse at 6 mg/kg, sc measured up to 4 hrs post dose by LC-MS/MS analysis. It counts as ADME, organism-based. The following applies: in vivo. The procedure, abridged:
as §1

Series [5] can be described thus: AUC (0 to 4 hrs) in C57BL/6 mouse at 6 mg/kg, sc measured up to 4 hrs post dose by LC-MS/MS analysis. The following applies: in vivo. Details: dose 6 mg/kg, time < 4 hr, route subcutaneous. In kind it is ADME, organism-based. The procedure, abridged:
as §1

Sequence of C-X-C chemokine receptor type 4 (P61073 whole entry): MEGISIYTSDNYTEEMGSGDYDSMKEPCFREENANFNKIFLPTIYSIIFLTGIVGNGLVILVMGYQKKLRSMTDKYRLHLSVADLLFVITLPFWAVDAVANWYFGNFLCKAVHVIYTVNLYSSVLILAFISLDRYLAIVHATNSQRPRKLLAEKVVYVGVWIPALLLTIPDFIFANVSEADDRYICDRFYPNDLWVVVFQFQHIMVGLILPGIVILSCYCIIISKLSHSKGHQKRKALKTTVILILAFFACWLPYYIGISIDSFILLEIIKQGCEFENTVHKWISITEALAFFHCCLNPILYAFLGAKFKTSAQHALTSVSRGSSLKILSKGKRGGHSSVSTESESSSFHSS

In series [1], `Cc1cc(NC2CCN(CCC(=O)O)CC2)nc(NCc2cn(CCCNCCCNC3CCCCC3)nn2)n1` came in with an IC50 of 81.8 nM. Moreover, the MTD in series [2] was 75 mg/kg.

`Cc1cc(NC2CCN(C(=O)CCCC(=O)O)CC2)nc(NCc2cn(CCCNCCCNC3CCCCC3)nn2)n1` had an IC50 in series [1] of 158 nM. In series [2], the MTD was 50 mg/kg.

With `Cc1cc(NC2CCN(CCC(N)=O)CC2)nc(NCc2cn(CCCNCCCNC3CCCCC3)nn2)n1`, the IC50 in series [1] was 25.6 nM. For the same compound, the MTD in series [2] was 20 mg/kg.

For `CCc1cc(NC2CCNCC2)nc(NCc2cn(CCCNCCCNC3CCCCC3)nn2)n1`, the IC50 in series [1] came out at 46.8 nM. In addition, the MTD in series [2] amounted to 10 mg/kg.

`O=C(O)CNCCC(=O)N1CCC(Nc2ccnc(NCc3cn(CCCNCCCNC4CCCCC4)nn3)n2)CC1` yielded an IC50 in series [1] of 399 nM. For the same compound, the MTD in series [2] worked out at 100 mg/kg.

For `Cc1cc(NC2CCN(C(=O)CCNCP(=O)(O)O)CC2)nc(NCc2cn(CCCNCCCNC3CCCCC3)nn2)n1`, the IC50 in series [1] was 91.6 nM. In addition, the MTD in series [2] is 100 mg/kg.

`CCc1cc(NC2CCN(C(=O)CCNCC(=O)O)CC2)nc(NCc2cn(CCCNCCCNC3CCCCC3)nn2)n1`: the IC50 in series [1] was 72 nM. Moreover, in series [2], the MTD came out at 50 mg/kg.

The compound `Cc1cc(NC2CCN(C(=O)CC[C@H](N)C(=O)O)CC2)nc(NCc2cn(CCCNCCCNC3CCCCC3)nn2)n1` registered an IC50 in series [1] of 71.1 nM. Moreover, the MTD in series [2] amounted to 50 mg/kg.

`CC(C)c1cc(NC2CCNCC2)nc(NCc2cn(CCCNCCCNC3CCCCC3)nn2)n1`: the IC50 in series [1] came out at 61.1 nM. In series [2], the MTD is 10 mg/kg.

Take `Cc1cc(NC2CCN(C(=O)CCNCCC(=O)O)CC2)nc(NCc2cn(CCCNCCCNC3CCCCC3)nn2)n1`: in series [1], the half-maximal inhibitory concentration (IC50) worked out at 72.2 nM. In series [2], the MTD turned out to be 50 mg/kg.

For `Clc1cc(NC2CCNCC2)nc(NCc2cn(CCCNCCCNC3CCCCC3)nn2)n1`, in series [1], the IC50 was 708 nM. The MTD in series [2] is 10 mg/kg.

In series [1], `CCCN1CCC(Nc2cc(C)nc(NCc3cn(CCCNCCCNC4CCCCC4)nn3)n2)CC1` yielded an IC50 of 47.8 nM. Also, the MTD in series [2] was 10 mg/kg.

As to `COc1cc(NC2CCNCC2)nc(NCc2cn(CCCNCCCNC3CCCCC3)nn2)n1`, the IC50 in series [1] was 473 nM. The MTD in series [2] stood at 10 mg/kg.

As for `Cc1cc(N(C)C2CCN(C(=O)CCNCC(=O)O)CC2)nc(NCc2cn(CCCNCCCNC3CCCCC3)nn2)n1`, in series [1], the 50% inhibitory concentration (IC50) was 97.6 nM. Moreover, in series [2], the MTD worked out at 50 mg/kg.

On to `c1cc(NC2CCNCC2)nc(NCc2cn(CCCNCCCNC3CCCCC3)nn2)n1`, for which the IC50 in series [1] was 34.1 nM. Also, in series [2], the MTD turned out to be 10 mg/kg.

`Cc1cc(NC2CCN(C(=O)CCCNCC(=O)O)CC2)nc(NCc2cn(CCCNCCCNC3CCCCC3)nn2)n1`: the half-inhibitory concentration (IC50) in series [1] is 88.5 nM. For the same compound, the MTD in series [2] came to 75 mg/kg.

Take `Cc1cc(NC2CCNCC2)nc(NCc2cn(CCCNCCCNC3CCCCC3)nn2)n1`: in series [1], the IC50 is 23.9 nM. Moreover, the MTD in series [2] stood at 10 mg/kg.

In series [1], `Cc1cc(NC2CCN(C(=O)CCNCCP(=O)(O)O)CC2)nc(NCc2cn(CCCNCCCNC3CCCCC3)nn2)n1` had an IC50 of 147 nM.

On to `Cc1cc(NC2CCN(CCC#N)CC2)nc(NCc2cn(CCCNCCCNC3CCCCC3)nn2)n1`, for which the IC50 in series [1] is 72.1 nM. In addition, in series [2], the MTD came to 20 mg/kg.

For the compound `Cc1cc(NC2CCN(C(=O)CNCCC(=O)O)CC2)nc(NCc2cn(CCCNCCCNC3CCCCC3)nn2)n1`, the concentration for half-maximal inhibition (IC50) in series [1] stood at 82.6 nM. In series [2], the MTD stood at 100 mg/kg.

Consider `c1cc(CN2CCCNCCNCCCNCC2)ccc1CN1CCCNCCNCCCNCC1` [PLERIXAFOR], for which the Cmax in series [3] is 6200 ng/mL. Besides, the half-life in series [4] is 1.4 h. The AUC(0-t) at 4 h in series [5] was found to be 7150 ng·h/mL.

For `Cc1cc(NC2CCN(CCCCC(=O)O)CC2)nc(NCc2cn(CCCNCCCNC3CCCCC3)nn2)n1`, the IC50 in series [1] turned out to be 93 nM. Moreover, in series [2], the MTD is 75 mg/kg.

In turn, `FC(F)(F)c1cc(NC2CCNCC2)nc(NCc2cn(CCCNCCCNC3CCCCC3)nn2)n1` showed an IC50 in series [1] of 860 nM. The MTD in series [2] is 10 mg/kg.

As usually defined, the IC50 is the concentration needed to halve the response being measured. Broadly, the MTD is the largest dose that counted as tolerated. As a reminder, the Cmax is the peak of the concentration-time curve. By half-life is commonly meant the time needed for the level to fall by half in the phase considered. Low values mean fast loss, high ones slow loss. For orientation: AUC(0-t) means exposure summed from dosing to a finite time, without extrapolation to infinity.
